Common to all, as to assay type: functional
Assay [1] relates to Staphylococcus aureus. As to the kind of experiment: MIC value measured against staphylococcus aureus X1.
Assay [2] concerns Streptococcus pyogenes. As to the kind of experiment: MIC value measured against streptococcus pyogenes C203.
The subject of assay [3] is Staphylococcus epidermidis. As to the kind of experiment: MIC value was measured against staphylococcus epidermidis 222. The method in brief:
(§1)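 Susceptibility determined by standard agar-dilution method against a panel of bacterial strains.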

Assay [4] deals with Streptococcus pneumoniae. As to the kind of experiment: MIC value was measured against streptococcus pneumoniae park1. The method in brief:
as §1

For assay [5], the system named is Haemophilus influenzae. Put plainly: MIC value was measured against haemophilus influenzae CL.
In assay [6] the test system is Enterococcus faecalis. As to the kind of experiment: MIC value was measured against streptococcus faecalis X66. The method in brief: as §1
The test system of assay [7] is Staphylococcus aureus. Put plainly: Effective dose against mice infected with Staphylococcus aureus after peroral administration (in vivo). The following applies: in Mus musculus, po.
The test system of assay [8] is Streptococcus pyogenes. Put plainly: Effective dose against mice infected with streptococcus pyogenes after peroral administration (in vivo). The following applies: in Mus musculus, po.
In assay [9] the test system is Mus musculus. Put plainly: ED50 value was measured against streptococcus pyogenes after sc administration in mice in vivo, in experiment 3). Put shortly: (§2)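 Infected mice were dosed orally or subcutaneously at 1 and 5 h postinfection, 0.25 mL of antibiotic solution in 10% aqueous ethanol per dose. Tartaric acid was added where needed for solubility. Several dose concentrations were tested to give the ED50.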

Assay [10] has as its system Mus musculus. Put plainly: ED50 value was measured against staphylococcus aureus after po administration in mice in vivo, in experiment 3). The method in brief: as §2
For assay [11], the system named is Mus musculus. Put plainly: ED50 value was measured against streptococcus pneumoniae after po administration in mice in vivo, in experiment 3). The method in brief:
as §2

Assay [12] deals with Mus musculus. Put plainly: ED50 value was measured against streptococcus pyogenes after po administration in mice (in vivo, in experiment 3). The method in brief:
as §2

The test system of assay [13] is Mus musculus. Put plainly: ED50 value was measured against staphylococcus aureus after sc administration in mice in vivo, in experiment 3). Put shortly:
as §2

Assay [14] concerns Mus musculus. Put plainly: ED50 value was measured against streptococcus pneumoniae after sc administration in mice in vivo, in experiment 3). The method in brief:
as §2

The subject of assay [15] is Staphylococcus epidermidis. Put plainly: microbe, parasite or virus in culture.
The test system of assay [16] is Streptococcus pneumoniae. Put plainly: Effective dose against mice infected with streptococcus pneumoniae after peroral administration (in vivo). The following applies: in Mus musculus, po.
The test system of assay [17] is Haemophilus influenzae. Put plainly: MIC value was measured against haemophilus influenzae. Put shortly: as §1
Assay [18] relates to Enterococcus faecalis. Put plainly: MIC value was measured against streptococcus faecalis.
Assay [19] relates to Bacteria. As to the kind of experiment: MIC value was measured against streptococcus pyogenes. The method in brief: as §1
Assay [20] relates to Bacteria. As to the kind of experiment: MIC value was measured against staphylococcus epidermidis. Put shortly:
as §1

Assay [21] concerns Mus musculus. As to the kind of experiment: ED50 value was measured by sc administration against staphylococcus aureus infection in mice (in vivo, in experiment 1). Put shortly: as §2
For assay [22], the system named is Mus musculus. Put plainly: ED50 value was measured by sc administration against streptococcus pneumoniae infection in mice (in vivo, in experiment 2). The method in brief: as §2
For assay [23], the system named is Mus musculus. As to the kind of experiment: ED50 value was measured by po administration against streptococcus pneumoniae infection in mice (in vivo, in experiment 2). The method in brief:
as §2

Assay [24] deals with Mus musculus. Put plainly: ED50 value was measured by po administration against staphylococcus aureus infection in mice (in vivo, in experiment 2). Put shortly: as §2
Assay [25] concerns Mus musculus. As to the kind of experiment: ED50 value was measured by sc administration against staphylococcus aureus infection in mice (in vivo, in experiment 2). Put shortly:
as §2

For assay [26], the system named is Mus musculus. As to the kind of experiment: ED50 value was measured by po administration against streptococcus pyogenes infection in mice (in vivo, in experiment 2). The method in brief:
as §2

For assay [27], the system named is Mus musculus. Put plainly: ED50 value was measured by sc administration against streptococcus pneumoniae infection in mice (in vivo, in experiment 1). The method in brief: as §2
In assay [28] the test system is Mus musculus. Put plainly: ED50 value was measured by po administration against staphylococcus aureus infection in mice (in vivo, in experiment 1). The method in brief:
as §2

The test system of assay [29] is Streptococcus pneumoniae. As to the kind of experiment: MIC value measured against streptococcus pneumoniae Park1.
The subject of assay [30] is Mus musculus. Put plainly: ED50 value was measured by sc administration against streptococcus pyogenes infection in mice (in vivo, in experiment 1). The method in brief:
as §2

Assay [31] relates to Mus musculus. As to the kind of experiment: ED50 value was measured by sc administration against streptococcus pyogenes infection in mice (in vivo, in experiment 2). The method in brief: as §2
The subject of assay [32] is Mus musculus. As to the kind of experiment: ED50 value was measured by po administration against streptococcus pneumoniae infection in mice (in vivo, in experiment 1). The method in brief: as §2
Assay [33] concerns Mus musculus. Put plainly: ED50 value was measured by po administration against streptococcus pyogenes infection in mice (in vivo, in experiment 1). Put shortly: as §2

MIC and ED50 data for 5 compounds are collected here from ChEMBL document CHEMBL1125014, “Synthesis and structure-activity relationships of new 9-N-alkyl derivatives of 9(S)-erythromycylamine” (1990).

≈ marks a conversion by molar mass, not a printed value. A value given as a limit tells only on which side of the number the result lay.

In the case of `CCCN1C(C)O[C@@H]2[C@@H](C)[C@@H]1[C@H](C)C[C@@](C)(O)[C@H](OC1OC(C)CC(N(C)C)C1O)[C@@H](C)[C@H](OC1CC(C)(OC)C(O)C(C)O1)[C@@H](C)C(=O)O[C@H](CC)[C@@]2(C)O` (stereo partly specified), the MIC in assay [1] was 1 µg/mL (≈ 1.25 µM); in [2], 0.06 µg/mL (≈ 0.0747 µM); in assay [3] it was 0.25 µg/mL (≈ 0.311 µM); in assay [4], 0.015 µg/mL (≈ 0.0187 µM); in [5], 1 µg/mL (≈ 1.25 µM); in [6], 0.25 µg/mL (≈ 0.311 µM).

One may read the ED50 as the dose at which the effect has come halfway, by size or by number of responders. A high value points to weaker potency. With `CC[C@H]1OC(=O)[C@H](C)[C@@H](OC2CC(C)(OC)C(O)C(C)O2)[C@H](C)[C@@H](OC2OC(C)CC(N(C)C)C2O)[C@](C)(O)C[C@@H](C)[C@@H]2NC(COCCOC)O[C@H]([C@H]2C)[C@]1(C)O` (stereo partly specified), the ED50 is greater than 50 mg/kg in assay [7]; 43 mg/kg in assay [8]; 0.6 mg/kg in assay [9]; 27 mg/kg in [10]; 23 mg/kg in assay [11]; 34 mg/kg in [12]. Besides, the median effective dose (ED50) in assay [13] was 1 mg/kg; in assay [14], less than 0.6 mg/kg; in assay [16], 32 mg/kg. Moreover, the MIC in assay [1] is 0.5 µg/mL (≈ 0.599 µM); in [2], 0.12 µg/mL (≈ 0.144 µM); in assay [15], 0.5 µg/mL (≈ 0.599 µM); in assay [4], 0.06 µg/mL (≈ 0.0718 µM); in assay [5], 2 µg/mL (≈ 2.39 µM); in assay [6], 0.25 µg/mL (≈ 0.299 µM).

Turning to `CCCCC/C=C/CCCN[C@@H]1[C@H](C)[C@@H](O)[C@](C)(O)[C@@H](CC)OC(=O)[C@H](C)[C@@H](OC2CC(C)(OC)C(O)C(C)O2)[C@H](C)[C@@H](OC2OC(C)CC(N(C)C)C2O)[C@](C)(O)C[C@H]1C` (stereo partly specified), the MIC was 0.5 µg/mL (≈ 0.573 µM) in assay [1]; 2 µg/mL (≈ 2.29 µM) in assay [17]; 0.008 µg/mL (≈ 0.00916 µM) in [2]; 0.12 µg/mL (≈ 0.137 µM) in assay [18]; 0.25 µg/mL (≈ 0.286 µM) in [15]; 2 µg/mL (≈ 2.29 µM) in assay [5].

In the case of `CC[C@H]1OC(=O)[C@H](C)[C@@H](OC2CC(C)(OC)C(O)C(C)O2)[C@H](C)[C@@H](OC2OC(C)CC(N(C)C)C2O)[C@](C)(O)C[C@@H](C)[C@H](N2CCCCC2)[C@H](C)[C@@H](O)[C@]1(C)O` (stereo partly specified), the ED50 in [7] is greater than 44 mg/kg; in assay [8] it was 24 mg/kg; in assay [16] it was 21 mg/kg. Moreover, the MIC was 16 µg/mL (≈ 19.9 µM) in assay [1]; 1 µg/mL (≈ 1.25 µM) in assay [19]; 2 µg/mL (≈ 2.49 µM) in [17]; 8 µg/mL (≈ 9.96 µM) in assay [20]; 2 µg/mL (≈ 2.49 µM) in [5].

As to `CC[C@H]1OC(=O)[C@H](C)[C@@H](OC2CC(C)(OC)C(O)C(C)O2)[C@H](C)[C@@H](OC2OC(C)CC(N(C)C)C2O)[C@](C)(O)C[C@@H](C)[C@H](NCCOC)[C@H](C)[C@@H](O)[C@]1(C)O` (stereo partly specified), the ED50 came to 2 mg/kg in assay [21]; 3.3 mg/kg in assay [22]; 35 mg/kg in [7]; 16 mg/kg in [8]; 19 mg/kg in [23]; 35 mg/kg in [24]. In addition, the 50% effective dose (ED50) in [25] is 2.5 mg/kg; in [26], 16 mg/kg; in assay [27], 2 mg/kg; in assay [28] it was 44 mg/kg; in [30], 1.7 mg/kg; in assay [31], 2.1 mg/kg. Further, the ED50 in assay [32] stood at 25 mg/kg; in assay [16] it was 19 mg/kg; in assay [33], 16 mg/kg. The MIC in assay [1] came out at 0.5 µg/mL (≈ 0.63 µM); in assay [17], 1 µg/mL (≈ 1.26 µM); in assay [2] it was 0.12 µg/mL (≈ 0.151 µM); in assay [29], 0.015 µg/mL (≈ 0.0189 µM); in assay [15], 0.25 µg/mL (≈ 0.315 µM); in [5] it was 1 µg/mL (≈ 1.26 µM).
